Active and inactive are the calls of the source. The calls are words filed in the database; no cut-off is given here.
Experiments:
[1] = system: Escherichia coli; assay: Antibacterial activity against Escherichia coli by broth dilution assay; format: functional
Summary of the method: (§1)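 MIC99 by broth-dilution assay; antibacterial and culture details are in the Supporting Information.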

[2] = system: Klebsiella pneumoniae; assay: Antibacterial activity against Klebsiella pneumoniae by broth dilution assay; format: functional; summary of the method: as §1
[3] = system: Acinetobacter baumannii; assay: Antibacterial activity against Acinetobacter baumannii by broth dilution assay; format: functional; summary of the method: as §1
[4] = Binding affinity to DPH-doped model gram negative bacterial membrane (LPS/DPPE/DMPG lipids) assessed as increase in membrane fluidity by fluorescence anisotrophy
Summary of the method: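 Vesicles of LPS, DPPE and DMPG doped with DPH were incubated with compound, and the change in DPH fluorescence anisotropy was recorded. Mean ± SD of three replicates, unpaired two-tailed t-test.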

[5] = system: Lipopolysaccharide (LPS); assay: Displacement of dansyl-polymyxin B from LPS of bacterial cell membrane by fluorescence spectrophotometry; conditions: Bacteria
Summary of the method: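 Dansyl-polymyxin B–LPS complexes titrated with compound; rise in dansyl fluorescence from displacement measured. Mean ± SD of three replicates, unpaired two-tailed t-test.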

[6] = system: Lipopolysaccharide (LPS); assay: Binding affinity to bacterial LPS by BODIPY-LPS based fluorescence assay; conditions: Bacteria
Summary of the method: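 BODIPY-conjugated LPS aggregates titrated with compound; fluorescence increase from aggregate disintegration recorded. Mean ± SD of three replicates, unpaired two-tailed t-test.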

[7] = system: Cell membrane; assay: Binding affinity to bacterial cell membrane assessed as Ka1 by SPR assay; format: cell membranes; conditions: Bacteria
Summary of the method: (§2)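 Surface plasmon resonance of compound binding to bacterial membranes. K1, K2 and overall KA were calculated from the sensorgrams. Average of three replicates.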

[8] = system: Cell membrane; assay: Binding affinity to bacterial cell membrane assessed as Kd1 by SPR assay; format: cell membranes; conditions: Bacteria; summary of the method: as §2
[9] = system: Cell membrane; assay: Binding affinity to bacterial cell membrane assessed as K1 by SPR assay; format: cell membranes; conditions: Bacteria; summary of the method: as §2
[10] = system: Cell membrane; assay: Binding affinity to bacterial cell membrane assessed as Kd2 by SPR assay; format: cell membranes; conditions: Bacteria; summary of the method: as §2
[11] = system: Cell membrane; assay: Binding affinity to bacterial cell membrane assessed as K2 by SPR assay; format: cell membranes; conditions: Bacteria; summary of the method: as §2
[12] = system: Cell membrane; assay: Binding affinity to bacterial cell membrane assessed as KA by SPR assay; format: cell membranes; conditions: Bacteria; summary of the method: as §2
[13] = system: Escherichia coli; assay: Induction of membrane permeabilization in Escherichia coli at 8 uM after 40 mins by NPN-fluorescence based assay; format: organism-based; conditions: Cell membrane
Summary of the method: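 NPN-stained E. coli incubated with compound at 8 µM; outer-membrane permeabilization followed as NPN fluorescence over time. Average of three replicates.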

[14] = system: Escherichia coli; assay: Induction of membrane permeabilization in Escherichia coli at 8 uM after 30 mins DiSC2-fluorescence based assay; format: organism-based; conditions: Cell membrane
Summary of the method: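 DiSC2(5)-loaded E. coli treated at 8 µM; depolarization-driven fluorescence increase followed over time. Average of three replicates.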

[15] = system: Escherichia coli; assay: Induction of membrane permeabilization in Escherichia coli at 32 uM by propidium iodide uptake based FACS analysis; format: organism-based; conditions: Cell membrane
Summary of the method: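 E. coli treated at 32 µM, PI-stained, and PI-positive cells counted by flow cytometry. Mean ± SD of four replicates, unpaired two-tailed t-test.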

[16] = system: Escherichia coli; assay: Induction of membrane permeabilization in Escherichia coli in presence of 1.9 to 1000 ug/ml LPS by propidium iodide uptake based FACS analysis; format: organism-based; conditions: Cell membrane
Summary of the method: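 E. coli was treated with compound in the presence of graded LPS and stained with propidium iodide. The percentage of PI-positive cells was measured by flow cytometry.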

[17] = system: Escherichia coli; assay: Bactericidal activity against Escherichia coli assessed as reduction in colony forming units at 1 times MIC99 concentration after 6 hrs by fluorescent based time-kill assay; format: functional, organism-based
[18] = system: Escherichia coli; assay: Bactericidal activity against stationary form of Escherichia coli assessed as reduction in colony forming units by fluorescent based time-kill assay; format: functional, organism-based
[19] = system: Escherichia coli; assay: Bactericidal activity against persistent form of Escherichia coli assessed as reduction in colony forming units by fluorescent based time-kill assay; format: functional, organism-based
[20] = system: Escherichia coli; assay: Antibiofilm activity against Escherichia coli assessed as reduction in colony forming units after 24 hrs by crystal violet-based assay; format: functional, organism-based
[21] = system: Escherichia coli; assay: Antibiofilm activity against Escherichia coli assessed as reduction in colony forming units at 64 uM after 24 hrs by crystal violet-based assay relative to control; format: functional
[22] = system: Escherichia coli; assay: Antibiofilm activity against Escherichia coli assessed as reduction in biomass levels at 64 uM after 24 hrs by crystal violet-based assay relative to control; format: functional; parameters: scale not given: the % may be the effect or the level left
Summary of the method: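 Pre-formed E. coli biofilms treated 24 h with varying doses; biomass quantified by crystal violet staining relative to untreated. Mean ± SD of three replicates, unpaired two-tailed t-test.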

[23] = system: Escherichia coli; assay: Antibiofilm activity against Escherichia coli assessed as reduction in biomass levels after 24 hrs by SYT09-propidium iodide based confocal microscopy; format: functional, organism-based
Summary of the method: (§3)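 Treated E. coli biofilms stained with SYTO9 (all cells) and PI (dead cells) and imaged by confocal laser scanning microscopy. Biofilm thickness quantified against untreated. Mean ± SD of three replicates, unpaired two-tailed t-test.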

[24] = system: Escherichia coli; assay: Antibacterial activity against Escherichia coli isolate 6/23 infected in wound areas of BALB/c mouse assessed as reduction in colony forming units at 40 mg/kg dosed thrice daily for 4 days starting 6 hrs post infection and measured on day 5; format: functional, organism-based
[25] = system: Escherichia coli; assay: Antibacterial activity against Escherichia coli XEN 14 infected in wound areas of BALB/C mouse assessed as reduction in bacterial load at 40 mg/kg administered thrice daily for 4 days starting 6 hrs post infection and measured on day 5 by bioluminescence imaging analysis; format: functional, organism-based
[26] = system: Escherichia coli; assay: Antibacterial activity against Escherichia coli isolate 9/44 by broth dilution assay; format: functional
[27] = system: Escherichia coli; assay: Antibacterial activity against Escherichia coli isolate 9/203 by broth dilution assay; format: functional
[28] = system: Escherichia coli; assay: Antibacterial activity against Escherichia coli isolate 6/23 by broth dilution assay; format: functional
[29] = system: Escherichia coli; assay: Antibacterial activity against Escherichia coli isolate 6/27 by broth dilution assay; format: functional
[30] = system: Escherichia coli; assay: Antibacterial activity against Escherichia coli isolate 6/38 by broth dilution assay; format: functional
[31] = system: Acinetobacter baumannii; assay: Antibacterial activity against Acinetobacter baumannii isolate 4/307 by broth dilution assay; format: functional
[32] = system: Acinetobacter baumannii; assay: Antibacterial activity against Acinetobacter baumannii isolate 1/303 by broth dilution assay; format: functional
[33] = system: Acinetobacter baumannii; assay: Antibacterial activity against Acinetobacter baumannii isolate 5/321 by broth dilution assay; format: functional
[34] = system: Acinetobacter baumannii; assay: Antibacterial activity against Acinetobacter baumannii isolate 4/202 by broth dilution assay; format: functional
[35] = system: Acinetobacter baumannii; assay: Antibacterial activity against Acinetobacter baumannii isolate 5/412 by broth dilution assay; format: functional
[36] = system: Klebsiella pneumoniae; assay: Antibacterial activity against Klebsiella pneumoniae isolate 8/407 by broth dilution assay; format: functional
[37] = system: Klebsiella pneumoniae; assay: Antibacterial activity against Klebsiella pneumoniae isolate 8/307 by broth dilution assay; format: functional
[38] = system: Klebsiella pneumoniae; assay: Antibacterial activity against Klebsiella pneumoniae isolate 7/47 by broth dilution assay; format: functional
[39] = system: Klebsiella pneumoniae; assay: Antibacterial activity against Klebsiella pneumoniae isolate 12823 by broth dilution assay; format: functional
[40] = Selectivity index, ratio of HC50 for human RBC to MIC99 for Escherichia coli; format: toxicity; conditions: human red blood cells (RBC), read-out: Selectivity Index
[41] = Selectivity index, ratio of IC50 for human A549 cells to MIC99 for Escherichia coli; format: toxicity; conditions: read-out: Selectivity Index
[42] = Critical micellar concentration of the compound; format: physicochemical
[43] = system: Escherichia coli; assay: Induction of membrane permeabilization in Escherichia coli by SYTO9-PI staining based fluorescence microscopy; format: organism-based; conditions: Cell membrane
[44] = system: Escherichia coli; assay: Induction of cell morphology changes in Escherichia coli at 8 uM by TEM assay; format: functional, organism-based
Summary of the method: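 E. coli treated at 8 µM, sampled at different times and imaged by transmission electron microscopy beside untreated cells.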

[45] = system: Escherichia coli; assay: Antimicrobial activity against compound-pre-treated Escherichia coli by broth dilution assay based drug resistance development assay; format: functional, organism-based
Summary of the method: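 E. coli pre-treated with compound, then MIC₉₉ redetermined by broth-dilution assay in four replicates; reported as fold change in MIC₉₉ relative to starting value to assess resistance development.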

[46] = system: Escherichia coli; assay: Ratio of antimicrobial activity against Escherichia coli using 10^12 CFU/ml bacterial inoculum by broth dilution assay to antimicrobial activity against Escherichia coli by broth dilution assay; format: functional
Summary of the method: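 MIC99 against E. coli was measured by broth dilution at a range of inoculum densities up to 10¹² CFU/mL, in four replicates. Results were expressed as fold change in MIC99 relative to the standard inoculum.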

[47] = system: Escherichia coli; assay: Antibiofilm activity against Escherichia coli after 24 hrs by propidium iodide uptake based FACS analysis; format: functional, organism-based
[48] = system: Escherichia coli; assay: Antibiofilm activity against Escherichia coli assessed as biofilm thickness after 24 hrs (reference value: >8 micrometer); format: functional; summary of the method: as §3
[49] = system: Escherichia coli; assay: Induction of cell membrane disruption in Escherichia coli assessed as pore network disruption by SEM assay; format: functional, organism-based
[50] = system: Escherichia coli; assay: Induction of cell membrane disruption in Escherichia coli assessed as extracellular architecture disruption by SEM assay; format: functional, organism-based
[51] = system: Escherichia coli; assay: Antibiofilm activity against Escherichia coli isolate 6/23 exposed to compound-coated catheters assessed as reduction in colony forming units incubated for 3 days; format: functional, organism-based
[52] = system: Escherichia coli; assay: Antibiofilm activity against Escherichia coli isolate 6/23 infected in BALB/c mouse implanted subcutaneously with compound treated catheters followed by infection at incision site; format: functional, organism-based
[53] = system: Escherichia coli; assay: Bactericidal activity against Escherichia coli assessed as reduction in colony forming units at 4 times MIC99 concentration after 90 mins by fluorescent based time-kill assay
[54] = Solubility in water; format: physicochemical; conditions: buffer

Compound: CC(C)[C@H](N)C(=O)NCC(=O)O[C@@H]1CC[C@@]2(C)[C@@H](C1)C[C@@H](OC(=O)CNC(=O)[C@@H](N)C(C)C)[C@@H]1[C@@H]2C[C@H](OC(=O)CNC(=O)[C@@H](N)C(C)C)[C@]2(C)[C@@H]([C@H](C)CCC(=O)OCc3ccccc3)CC[C@@H]12.Cl.Cl.Cl
- MIC99 [1]: 8 µM
- MIC99 [2]: 16 µM
- MIC99 [3]: 16 µM
- Activity [4]: Active
- inhibition [5]: Active
- Activity [6]: Active
- K [7]: 2.41 ×10⁴ /Ms
- K [8]: 6 ×10⁻² /s
- K [9]: 4.06 ×10⁵ /M
- K [10]: 4.19 ×10⁻⁵ /s
- K [11]: 2.39 ×10² /M
- KA [12]: 9.6 ×10⁷ /M
- Activity [13]: Active
- Activity [14]: Active
- Activity [15]: Active
- Activity [16]: inactive
- Activity [17]: inactive
- Activity [18]: Active
- Activity [19]: Active
- Activity [20]: Dose-dependent effect
- log(activity) [21]: 8
- Activity [22]: 90%
- Activity [23]: Active
- Activity [24]: Active
- Activity [25]: Active
- MIC99 [26]: 8 µM
- MIC99 [27]: 8 µM
- MIC99 [28]: 8 µM
- MIC99 [29]: 4 µM
- MIC99 [30]: 4 µM
- MIC99 [31]: 16 µM
- MIC99 [32]: 16 µM
- MIC99 [33]: 4 µM
- MIC99 [34]: 8 µM
- MIC99 [35]: 4 µM
- MIC99 [36]: 8 µM
- MIC99 [37]: 8 µM
- MIC99 [38]: 4 µM
- MIC99 [39]: 8 µM
- selectivity ratio [40]: 6 to 7
- selectivity ratio [41]: 6 to 7
- CMC [42]: > 100 µM
- Activity [43]: Active
- Activity [44]: Active
- Activity [45]: Active
- Ratio [46]: 2
- Activity [47]: Active
- Activity [48]: 3 um
- Activity [49]: Active
- Activity [50]: Active
- Activity [51]: Active
- Activity [52]: Active
- Activity [53]: Active

Compound: C[C@H](CCC(=O)OCc1ccccc1)[C@H]1CC[C@H]2[C@@H]3[C@H](OC(=O)CNC(=O)[C@@H](N)Cc4c[nH]c5ccccc45)C[C@@H]4C[C@H](OC(=O)CNC(=O)[C@@H](N)Cc5c[nH]c6ccccc56)CC[C@]4(C)[C@H]3C[C@H](OC(=O)CNC(=O)[C@@H](N)Cc3c[nH]c4ccccc34)[C@]12C.Cl.Cl.Cl
- MIC99 [1]: inactive
- Activity [4]: inactive
- solubility [54]: Insoluble

From ChEMBL document CHEMBL4411332, “Deciphering the Role of Intramolecular Networking in Cholic Acid-Peptide Conjugates on the Lipopolysaccharide Surface in Combating Gram-Negative Bacterial Infections” (J Med Chem, 2019)
